# Screening data (PubChem BioAssay)
# The entries come from a sample that favours hits as a whole.
# Beta2AR agonist = human beta-2 adrenergic receptor agonism by FAP. P07550. Am2.2-beta2AR cells, FAP receptor internalization, flow cytometry. response, % (test concentration not listed). hit rate 0.43% among 340,000;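 active = response above a set limit, near 3 SD of response in nonfluorescent compounds, cut at about 42% in these data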
# UPR XBP1 act = adaptive UPR (XBP1) activation | CHO-XBP1 luciferase reporter, IRE1-XBP1 UPR activation, luminescence; percent of tunicamycin response, DMSO as zero | activation, % at 20 µM | hit rate 0.33% among 330,000 | AID 463104;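 active = versus positive control, 20 µM dose yields 30% or more activation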
#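 Material – CHO cell line with stable XBP1 luciferase reporter · Buffer or medium – F12 plus 10% FBS · Compound – single point, 20 µM final compound, 1% DMSO · Schedule – 16-18 h cell attachment at 37 °C, then 6 h compound exposure · Signal – Steady-Glo luminescence read · Benchmarks – high control tunicamycin 10 µg/mL final, low control DMSO vehicle only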
# VLA-4 inh = inhibition in a human VLA-4 binding assay; P13612; VLA-4 expressing cells, ligand binding flow cytometry; inhibition, % (about 7 µM as worked out from the volumes in the protocol); hit rate 0.2% among 330,000; in the data active = inhibition above about 50%
# CHOP inhibitor = blocks CHOP induction under ER stress | CHO-K1 CHOP-promoter luciferase, tunicamycin-induced, 15-18 h | inhibition, % at 10 µM | hit rate 3.8% among 220,000;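 active = compounds that reduced the stress-induced luciferase reporter signal by more than about 70% of percent inhibition, limit read from the data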
# CHOP UPR activ = activators of apoptotic arm of unfolded protein response (CHOP) | CHO-CHOP luciferase reporter, UPR activation, luminescence; percent of tunicamycin response over DMSO baseline | activation, % at 10 µM | hit rate 0.34% among 330,000;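 active = at 10 µM dose, activation of 40% or more, normalized to positive control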
#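 System: CHO CHOP reporter cells. Amount: 500 cells per well. Buffer or medium: F12 medium, 10% FBS. Compound dosing: one dose, 10 µM in 0.5% DMSO. Incubation: 6 h compound exposure at 37 °C after overnight seeding. Technique: Steady-Glo luciferase luminescence. Benchmarks: tunicamycin and DMSO controls.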
# Hits are given with their value; i = inactive; nt = no result given.
SMILES,Beta2AR agonist,UPR XBP1 act,VLA-4 inh,CHOP inhibitor,CHOP UPR activ
NC(=O)C1CCN(C(=O)CCSCc2ccc(Cl)c(Cl)c2)CC1,i,i,i,nt,i
O=C(CCCN1C(=O)/C(=C\c2ccccc2)SC1=S)Nc1ccc(O)cc1C(=O)O,i,i,i,nt,i
CCc1ccc(NC(=O)c2cnc(N3CCN(c4ccccn4)CC3)c3ccccc23)cc1,i,i,i,74.9,i
CSc1cccc(NC(=O)Nc2nc3c(C)cccc3s2)c1,i,i,i,i,i
Cc1ccc2c(c1)Oc1ccc([N+](=O)[O-])cc1C(=O)N2,i,i,i,i,i
Cc1cccnc1NC(=O)c1c(O)c2cccc3c2n(c1=O)CCC3,i,i,i,79.6,i
Cc1cc(NC(=O)NC(=O)c2ccccc2NC(=O)CN)ccc1Oc1ncc(Br)cn1,i,nt,nt,nt,nt
COC(=O)Cc1ccc(NC(=S)NCc2cccc(OC)c2)cc1,i,i,i,i,i
CC(=O)Nc1sc2c(c1CN1CCCC1)CCCC2,i,i,i,i,i
O=C(CSc1nc(-c2ccccc2)c(-c2ccccc2)o1)Nc1nncs1,i,i,i,71.6,i
O=C(NC(NNc1ccc([N+](=O)[O-])cc1)(C(F)(F)F)C(F)(F)F)c1ccc(Cl)cc1,i,i,i,79,i
Cc1ccc2nc(C(Cl)(Cl)Cl)nc(N/N=C/c3ccncc3)c2c1,i,i,i,72,i
Cc1ccccc1NC(=O)Cc1nc(COC(=O)c2ncc(Cl)c(Cl)c2Cl)cs1,i,nt,nt,nt,nt
CC1CC(C)CN(CC(C)(C)NS(=O)(=O)c2ccc(Cl)cc2)C1 (centres undefined),i,i,i,93.8,i
CC12CCC(C/C1=N/NC(=O)Nc1ccccc1)C2(C)C (centres undefined),i,i,i,90,i
Cc1ccc(/C=C/c2ccc(=O)n(Cc3ccc(F)cc3)n2)cc1,i,i,i,78.8,i
CCCN(CCC)c1nc2ccccc2nc1C(C#N)C(=O)OC(C)COC (centres undefined),nt,i,i,86.6,i
CC(C)Oc1ccc(/C=C/C(=O)NCC2COc3ccccc3O2)cc1 (centres undefined),58,i,i,i,i
O=C(CSc1n[nH]c(-c2ccccc2)n1)N1CCOCC1,i,i,i,nt,i
O=C(N/N=C/c1cc(Cl)cc([N+](=O)[O-])c1O)NC12CC3CC(CC(C3)C1)C2,i,i,i,81,i
Cc1ccc(SCC(=O)OCC(=O)NC(C)c2ccc(F)cc2)cc1 (centres undefined),i,i,i,nt,i
Cc1onc(-c2ccccc2)c1C(=O)NC(=S)NNC(=O)c1ccccc1O,i,i,i,77,i
c1ccc2c(c1)ncn2CCCCOc1ccc2c(c1)CCC2,i,i,i,70,i
O=S(=O)(NCc1cccnc1)c1ccc2ccccc2c1,i,i,i,nt,i
CC(C)NC(=S)N/N=C/c1ccc(C(C)(C)C)cc1,i,i,i,91,i
SMILES,Beta2AR agonist,UPR XBP1 act,VLA-4 inh,CHOP inhibitor,CHOP UPR activ
Cc1cccc(NC(=O)Cn2c(O)c(N=NC(=O)c3ccccc3O)c3ccccc32)c1,i,i,i,82.9,i
CCOC(=O)c1cc2occc2n1CC(=O)Nc1ccc(OC)cc1OC,i,i,i,84,i
CN1CCC(N(C)S(=O)(=O)c2ccc(NC(=O)COc3cccc(C(F)(F)F)c3)cc2)CC1,i,i,i,nt,i
CCNC(=S)N/N=C/c1cn(Cc2ccccc2F)c2ccccc12,i,i,i,77,i
NS(=O)(=O)c1cccc(NC(=O)c2cccc(Oc3ccccc3)c2)c1,i,i,i,nt,i
Cc1ccc(C(=O)c2cncc(Br)c2)cc1,i,i,i,i,i
CCOc1cc(-c2nc(-c3ccc(C)nc3OCC)no2)cc(OCC)c1OCC,i,i,i,i,i
COc1cccc(/C=N/N2CCN(c3ccccc3OC)CC2)c1,i,i,i,76,i
COC(=O)c1ccc(/C=C2/SC(=S)N(CCCC(=O)Nc3ccccn3)C2=O)cc1,i,i,i,77,i
CCC(=NNC(=O)c1ccc2c(c1)nc(C)n2CC)c1cc(F)ccc1O,i,i,i,nt,i
O=C(CCCN1C(=O)/C(=C/c2cccc(Br)c2)SC1=S)Nc1ccccn1,i,i,i,i,i
O=C(OCCOc1ccc(Br)cc1)c1ccc(Cl)c(S(=O)(=O)N2CCOCC2)c1,i,i,i,nt,i
Cc1ccc2c(c1)sc1nc(=O)n(-c3ccc(Cl)c(Cl)c3)c(=O)n12,i,i,i,i,i
CC1=C(C(=O)OC(C)C)C(c2cccc(F)c2)N2C(=O)C(C)SC2=N1 (centres undefined),i,i,i,74,i
CCC(=O)Nc1cc2nn(-c3ccccc3)nc2cc1Cl,i,i,i,79.0,i
OC(COC(c1ccccc1)c1ccccc1)CN1CCc2ccccc2C1 (centres undefined),i,i,i,i,i
O=[N+]([O-])c1ccc(S(=O)Cc2ccccc2)c([N+](=O)[O-])c1 (centres undefined),49,nt,nt,nt,nt
COc1ccc(CCNc2cc(N3CCN(C(=O)c4ccc(C)cc4)CC3)ccc2[N+](=O)[O-])cc1OC,nt,i,i,79,i
CCSc1nnc(NC(=O)CSc2nc(CC)nc3c2c(=O)n(C)c(=O)n3C)s1,i,i,i,82,i
Cc1ccc(-c2nc(CSCC(=O)NCCN3CCN(Cc4ccccc4)CC3)c(C)o2)cc1,i,i,i,75,i
Cc1[nH]c2ccccc2c1C(O)CN1CCN(c2cccc(C(F)(F)F)c2)CC1 (centres undefined),i,i,i,74.3,i
O=C1COc2ccc(C(=O)COC(=O)c3sc4ccccc4c3Cl)cc2N1,i,47,i,i,i
COc1ccc(N2C(=O)CSC2c2ccccc2F)c(OC)c1 (centres undefined),i,i,i,nt,i
N=C1/C(=C\c2ccc(-c3cc(Cl)cc(Cl)c3)o2)C(=O)N=C2SC=C(c3ccccc3)N12,i,i,i,i,i
CCSc1nc(-c2ccc(OC)cc2)cc(-c2ccccc2)c1C#N,i,i,i,i,i
SMILES,Beta2AR agonist,UPR XBP1 act,VLA-4 inh,CHOP inhibitor,CHOP UPR activ
O=C1CCC(C2CCc3cc(O)ccc3C2)C1 (centres undefined),i,nt,nt,nt,nt
Oc1c(CNc2ccccc2)cc(COCc2ccccc2)c2cccnc12,i,i,i,nt,i
CCOC(=O)c1c(C)[nH]c(C(=O)COC(=O)/C=C/c2ccc3c(c2)OCO3)c1C,53,i,i,i,i
N#C/C(=C\c1ccc(N2CCCCC2)c([N+](=O)[O-])c1)c1nn(-c2ccccc2)c(N)c1C#N,i,i,i,i,i
CC(C)C(=O)NC(Nc1ccccc1F)C(Cl)(Cl)Cl (centres undefined),i,i,i,i,i
O=C(CN(CCc1ccccc1)S(=O)(=O)c1ccc(Cl)cc1)N/N=C/c1ccc2c(c1)OCO2,i,i,i,77,i
COCCN(C(=O)CCC(=O)Nc1nccs1)C(C(=O)NCCC(C)C)c1ccc(OC)cc1 (centres undefined),i,i,i,nt,i
O=[N+]([O-])c1ccc(-c2ccc(/C=N/c3c(-c4ccco4)nc4ccccn34)o2)c(Cl)c1,nt,nt,nt,79,nt
CC(C)OC(=O)CC(=O)CSc1nc2c(cc1C#N)CCCCCC2,i,i,i,i,i
Cc1cc(C)cc(NS(=O)(=O)c2ccc3c(c2)c(=O)n(C)c(=O)n3C)c1,i,i,i,93,i
C=C1c2ccccc2O[C@H](C(=O)OCC)[C@@H]1C1CCCCC1,i,i,nt,nt,i
